Assay results from ChEMBL document CHEMBL2177081, “Orally active metabotropic glutamate subtype 2 receptor positive allosteric modulators: structure-activity relationships and assessment in a rat model of nicotine dependence” (J Med Chem, 2012).

What was measured:
[1] = test system: Rattus norvegicus; assay: Ratio of drug level in brain to plasma in rat at 10 mg/kg, po
[2] = test system: Rattus norvegicus; assay: AUC (0 to t) in rat at 2 mg/kg, iv; assay type: ADME, organism-based, Plasma; design: dose 2 mg/kg, route intravenous; settings: in vivo
[3] = test system: Rattus norvegicus; assay: Volume of distribution in rat at 10 mg/kg, po; assay type: ADME, organism-based; design: dose 10 mg/kg, route oral; settings: in vivo
Outline: (§1)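 Rats dosed orally at 10 mg/kg as sodium salts in sterile water, n = 3 (n = 5 for one compound). Plasma sampled for PK parameters; brain and plasma harvested at or near Tmax for levels and brain:plasma ratio.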

[4] = test system: Rattus norvegicus; assay: Oral bioavailability in rat at 10 mg/kg; assay type: ADME, organism-based; settings: in vivo
Outline: (§2)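 Sodium salts were given to rats by oral dose at 10 mg/kg in sterile water, with n = 3 or 5 animals per compound. Plasma concentration was measured over time to give Cmax, Tmax, terminal half-life and oral bioavailability (F). Brain and plasma were taken at or near Tmax.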

[5] = test system: Rattus norvegicus; assay: AUC (0 to t) in rat at 10 mg/kg, po; assay type: ADME, organism-based, Plasma; design: dose 10 mg/kg, route oral; settings: in vivo
Outline: (§3)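 Sodium salt given orally at 10 mg/kg in sterile water to rats, n = 3 (n = 5 for one compound). Plasma was sampled over time for Cmax, Tmax, AUC(0–t), t1/2 and oral bioavailability. Brain and plasma were harvested at or near Tmax to measure levels and the brain:plasma ratio.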

[6] = test system: Brain; assay: Drug level in rat brain at 10 mg/kg, po; assay type: ADME, organism-based; design: dose 10 mg/kg, route oral; settings: in vivo, read-out: Drug uptake
Outline: as §3

[7] = test system: Rattus norvegicus; assay: Cmax in rat at 10 mg/kg, po; assay type: ADME, organism-based; design: dose 10 mg/kg, route oral; settings: in vivo
Outline: as §2

[8] = test system: Plasma; assay: Plasma concentration in rat at 10 mg/kg, po; assay type: ADME, organism-based; design: dose 10 mg/kg, route oral; settings: in vivo
Outline: as §1

[9] = test system: Rattus norvegicus; assay: Volume of distribution in rat at 2 mg/kg, iv; assay type: ADME, organism-based; design: dose 2 mg/kg, route intravenous; settings: in vivo
Outline: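 Intravenous dose of 2 mg/kg in rats, given as sodium salt in sterile water; plasma PK parameters including volume of distribution.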

[10] = test system: Rattus norvegicus; assay: Cmax in rat at 2 mg/kg, iv; assay type: ADME, organism-based; design: dose 2 mg/kg, route intravenous; settings: in vivo
Outline: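 Rats received sodium salts intravenously at 2 mg/kg in sterile water. Cmax is the maximum compound concentration detected in plasma, and terminal half-life was derived from the plasma concentration–time profile.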

[11] = test system: Rattus norvegicus; assay: Tmax in rat at 10 mg/kg, po; assay type: ADME, organism-based; design: dose 10 mg/kg, route oral; settings: in vivo
[12] = test system: Rattus norvegicus; assay: AUC (0 to t) in rat at 10 mg/kg, ip; assay type: ADME, organism-based, Plasma; design: dose 10 mg/kg, route intraperitoneal; settings: in vivo
[13] = (§4) Cmax in rat at 10 mg/kg, ip; assay type: ADME, organism-based; design: dose 10 mg/kg, route intraperitoneal; settings: in vivo
Outline: (§5)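 Intraperitoneal dosing in rats at 10 mg/kg, sodium salt form, sterile water vehicle. Cmax is the maximum compound concentration detected in plasma, and terminal half-life was derived from the plasma profile.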

[14] = test system: Rattus norvegicus; assay: Volume of distribution in rat at 10 mg/kg, ip; assay type: ADME, organism-based; design: dose 10 mg/kg, route intraperitoneal; settings: in vivo
Outline: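 Intraperitoneal dose of 10 mg/kg in rats, given as sodium salt in sterile water; plasma PK parameters including volume of distribution.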

[15] = test system: Rattus norvegicus; assay: as §4; assay type: ADME, organism-based; design: dose 10 mg/kg, route intraperitoneal; settings: in vivo
Outline: as §5

| Structure (SMILES) | BPR [1] | AUCt [2] [µM·h] | Vd [3] [mL] | F [4] [%] | AUCt [5] [µM·h] | concentration [6] [nM] | Cmax [7] [nM] | concentration [8] [nM] | Vd [9] [mL] | Cmax [10] [µM] | Tmax [11] [min] | AUCt [12] [µM·h] | Cmax [13] [µM] | Vd [14] [mL] | Cmax [15] [nM] |
| --- | --- | --- | --- | --- | --- | --- | --- | --- | --- | --- | --- | --- | --- | --- | --- |
| COc1ccc(C(=O)[O-])cc1-c1cccc(COc2ccc3c(c2)CN(C2CCCC2)C3=O)c1.[Na+] | 0.13 | 6.7 | 10875.2 | 84.8 | 12 | 180 | 4000 | 1460 | 4620 | 5.6 | 30 |  |  |  |  |
| O=C([O-])c1cc(-c2cccc(COc3ccc4c(=O)n(C5CC5)sc4c3)c2)ccc1Cl.[Na+] | 0.04 |  | 4.1 |  | 61.5 | 30 | 8500 | 800 |  |  | 60 | 25.8 | 9.6 | 2.4 |  |
| O=C([O-])c1cc(-c2cccc(COc3ccc4c(c3)CN(C3CCCC3)C4=O)c2)ccc1Cl.[Na+] | 0.039 | 11.8 | 3 | 71.4 | 42.5 |  | 3000 |  | 0.6 | 28.2 |  |  |  |  |  |
| O=C([O-])c1cc(-c2cccc(COc3ccc4c(c3)CN(C3CCCC3)C4=O)c2)ccc1O.[Na+] | 0.0335 | 2.57 | 28 | 109.2 | 7.1 | 7.1 | 1600 | 210 | 4.3 | 3.9 | 30 |  |  |  |  |
| O=C([O-])c1cc(-c2cccc(-c3ccc4c(c3)CN(C3CCCC3)C4=O)c2)ccc1Cl.[Na+] |  |  | 96.2 |  | 2.67 |  | 400 |  |  |  | 30 | 3.23 |  | 21.2 | 2000 |
